Series [1] concerns the target Coagulation factor IX (Homo sapiens, UniProt P00740). Nature of the series: Inhibition of factor 9a at 12.5 uM. The method, boiled down: (§1)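 Human coagulation enzyme tested in a chromogenic enzyme assay. Percent inhibition was read at a single inhibitor concentration.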
Series [2] can be described thus: Dissociation constant, pKa of the compound. The format is physicochemical.
The target in series [3] is Coagulation factor X (Homo sapiens) (UniProt P00742). Nature of the series: Inhibition of factor 10a at 10 uM. The method, boiled down: as §1
Sequence of Coagulation factor X (Homo sapiens) (P00742 41-179 limits assumed): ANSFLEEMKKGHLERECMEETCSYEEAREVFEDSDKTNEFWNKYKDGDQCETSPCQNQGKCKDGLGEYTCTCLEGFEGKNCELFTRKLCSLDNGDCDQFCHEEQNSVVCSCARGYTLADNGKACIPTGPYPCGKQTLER
Sequence of Coagulation factor X (Homo sapiens) (P00742 235-488 limits assumed): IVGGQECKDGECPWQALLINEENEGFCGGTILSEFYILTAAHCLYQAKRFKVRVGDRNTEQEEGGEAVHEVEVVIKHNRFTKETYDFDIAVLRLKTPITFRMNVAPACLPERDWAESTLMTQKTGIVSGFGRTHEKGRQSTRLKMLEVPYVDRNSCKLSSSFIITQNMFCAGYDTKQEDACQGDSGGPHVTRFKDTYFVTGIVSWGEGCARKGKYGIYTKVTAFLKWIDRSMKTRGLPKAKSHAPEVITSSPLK
Series [4] can be described thus: Drug level in dermis of pig excisional wound model. The format is ADME, tissue-based, Sus scrofa. The conditions noted are these: in vivo, read-out: Activity. The method, boiled down: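 Pig full-thickness wounds dosed topically once daily for 10 days with 1 mL of 10 mg/mL compound suspended in hydrogel (glycerol/water/F127/CMC). Animals killed on day 11. Wounds excised and dermal compound concentration determined.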

Series [5] deals with Tissue-type plasminogen activator (Homo sapiens, UniProt P00750). Nature of the series: Inhibition of human tPA. The method, boiled down:
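Human one-chain tPA 0.4 µg/mL (final) with 0.1 mg/mL tPA stimulator, preincubated 15 min at 37 °C with inhibitor in 75 mM Tris pH 8.1, 50 mM NaCl. Then 0.4 mM S-2288 (H-D-Ile-Pro-Arg-pNA) added, 60 min at 37 °C. A405 read after preincubation and after substrate incubation, background subtracted. IC50 from % inhibition vs concentration. Ki = IC50/(1+[S]/Km), Km 250 µM.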

Series [6] in a line: Lipophilicity, log D at pH7.4. Format: physicochemical. The note with it: buffer, pH 7.4.
The target of series [7] is Plasminogen (Homo sapiens, UniProt P00747). Briefly: Inhibition of human plasmin. The method, boiled down: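 Human plasmin 0.7 µg/mL with 0.2 mM Chromozym-PL and varied inhibitor in Tris pH 8.1/NaCl buffer. Preincubated 15 min at 37 °C, then 30 min at 37 °C with substrate. A405 background-subtracted, % inhibition plotted for IC50.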
Sequence of Plasminogen (P00747 97-580 limits assumed): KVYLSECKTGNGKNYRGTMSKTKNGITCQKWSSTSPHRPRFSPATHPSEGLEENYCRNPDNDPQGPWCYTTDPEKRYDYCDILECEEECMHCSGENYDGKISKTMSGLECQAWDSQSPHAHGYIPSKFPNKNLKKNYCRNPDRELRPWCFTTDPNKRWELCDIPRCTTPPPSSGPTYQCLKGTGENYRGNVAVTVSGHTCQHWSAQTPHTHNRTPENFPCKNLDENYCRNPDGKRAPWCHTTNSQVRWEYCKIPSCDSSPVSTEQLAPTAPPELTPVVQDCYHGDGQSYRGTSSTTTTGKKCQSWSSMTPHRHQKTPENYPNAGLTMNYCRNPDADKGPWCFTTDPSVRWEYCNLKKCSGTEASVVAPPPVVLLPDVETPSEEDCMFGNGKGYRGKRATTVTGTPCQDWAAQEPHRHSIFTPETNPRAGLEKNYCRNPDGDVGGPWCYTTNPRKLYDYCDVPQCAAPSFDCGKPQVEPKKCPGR
Sequence of Plasminogen (P00747 581-810 limits assumed): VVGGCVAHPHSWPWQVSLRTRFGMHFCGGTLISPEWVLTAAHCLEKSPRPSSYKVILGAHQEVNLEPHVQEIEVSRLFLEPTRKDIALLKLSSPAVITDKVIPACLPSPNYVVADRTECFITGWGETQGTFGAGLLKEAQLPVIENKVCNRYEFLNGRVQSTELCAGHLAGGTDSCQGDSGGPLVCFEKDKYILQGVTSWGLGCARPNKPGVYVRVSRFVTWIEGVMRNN
Series [8] in a line: Solubility in phosphate buffered saline at pH 6.5. The format is physicochemical. The method, boiled down:
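Solubility measured in phosphate-buffered saline, pH 6.5.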

Molecules are shown by their SMILES. Values after ≈ are worked out from the molar mass of the structure shown.

Sequence of Tissue-type plasminogen activator (P00750 whole entry): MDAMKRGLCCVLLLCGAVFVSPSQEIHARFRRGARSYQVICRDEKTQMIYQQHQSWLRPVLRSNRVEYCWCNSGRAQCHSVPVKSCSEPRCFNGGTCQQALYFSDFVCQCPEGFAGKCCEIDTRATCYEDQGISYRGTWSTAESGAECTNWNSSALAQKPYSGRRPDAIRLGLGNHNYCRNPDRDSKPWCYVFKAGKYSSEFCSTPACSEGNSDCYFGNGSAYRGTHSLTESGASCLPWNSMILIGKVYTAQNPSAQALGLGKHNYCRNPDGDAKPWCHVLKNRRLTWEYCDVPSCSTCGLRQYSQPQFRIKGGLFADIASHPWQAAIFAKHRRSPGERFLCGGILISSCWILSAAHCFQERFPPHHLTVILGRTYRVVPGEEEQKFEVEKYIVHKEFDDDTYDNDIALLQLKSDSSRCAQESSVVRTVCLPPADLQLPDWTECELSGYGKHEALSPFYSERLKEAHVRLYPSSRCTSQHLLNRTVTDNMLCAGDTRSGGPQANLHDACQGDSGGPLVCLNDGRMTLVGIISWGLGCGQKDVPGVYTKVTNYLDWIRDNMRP
Sequence of Coagulation factor IX (P00740 47-191 limits assumed): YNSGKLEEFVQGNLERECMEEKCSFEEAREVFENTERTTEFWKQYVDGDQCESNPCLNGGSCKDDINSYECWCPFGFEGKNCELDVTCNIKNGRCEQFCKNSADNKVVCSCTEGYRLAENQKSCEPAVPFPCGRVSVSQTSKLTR
Sequence of Coagulation factor IX (P00740 227-461 limits assumed): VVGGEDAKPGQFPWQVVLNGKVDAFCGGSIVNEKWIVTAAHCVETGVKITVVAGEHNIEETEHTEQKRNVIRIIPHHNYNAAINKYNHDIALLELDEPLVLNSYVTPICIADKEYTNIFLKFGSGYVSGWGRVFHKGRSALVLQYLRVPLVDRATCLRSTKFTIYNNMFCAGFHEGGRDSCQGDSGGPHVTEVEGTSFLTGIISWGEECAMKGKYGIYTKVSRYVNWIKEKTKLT

The term inhibition denotes the change of the read-out against control, counted positive when it falls. Low readings indicate a weak effect, high ones a strong effect. One may read the pKa as the negative logarithm of the acid dissociation constant. Higher therefore signals a group that holds its proton tightly. The term Ki denotes a measure of affinity in units of concentration, obtained from inhibition or displacement. High values mean weaker binding, low ones tighter binding. As usually defined, the logD is lipophilicity at a set pH, counting ionised and neutral species. Low readings indicate lower lipophilicity, high ones higher lipophilicity. For orientation: solubility means the concentration that dissolves in the medium under given conditions. Low values mean little dissolved substance, high ones much dissolved substance. On to `CC(C)(NS(=O)(=O)c1ccc2c(Cl)cnc(N=C(N)N)c2c1)C(=O)O`, for which the inhibition in series [1] is 13%; in series [3] it was 0%. In addition, the pKa in series [2] was found to be 3.4. In series [4], the concentration was 41.8 µM. The values for the Ki in series [5] and in series [7] were 40 µM and 27 µM, respectively. This compound also yielded a logD in series [6] of 0. Also, in series [8], the solubility was 2.3 µg/mL (≈ 5.96 µM).
